# ChEMBL document CHEMBL4177755, “Combating Drug-Resistant Fungi with Novel Imperfectly Amphipathic Palindromic Peptides” (J Med Chem, 2018)
# Tests used:
# Candida albicans [1] = test: Fungicidal activity against Candida albicans 14936 after 96 hrs; format: functional; conditions: Candida albicans, 14936, 96 h; read-out: MFC99.9
# In short: (§1)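 After the 48 h, 28 °C broth microdilution in MOPS-buffered RPMI 1640 (inoculum (0.5−1) × 10^3 CFU/mL), 50 μL from each well was plated on YM agar for a further 48 h at 28 °C. MFC is the lowest concentration killing at least 99.9% of cells. Triplicate, three biological replicates.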
# Candida tropicalis [2] = test: Antifungal activity against Candida tropicalis cgmcc 2.1975 after 48 hrs by broth microdilution method; format: functional; conditions: cgmcc 2.1975, 48 h
# In short: (§2)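 Modified CLSI M27-A2 broth microdilution. Yeast were suspended in MOPS-buffered RPMI 1640 at a final (0.5−1) × 10^3 CFU/mL and mixed 1:1 with peptide serially diluted in 0.2% BSA. Plates were incubated 48 h at 28 °C and read at A492. MIC is the lowest concentration giving 95% inhibition. Run in triplicate with three biological replicates.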
# Candida albicans [3] = test: Antifungal activity against Candida albicans SP3876 after 48 hrs by broth microdilution method; format: functional; conditions: SP3876, 48 h
# In short: (§3)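 Modified CLSI M27-A2 broth microdilution. Yeast at (0.5−1) × 10^3 CFU/mL in MOPS-buffered RPMI 1640 was mixed 1:1 with peptide serially diluted in 0.2% BSA and incubated 48 h at 28 °C. Absorbance was read at 492 nm; MIC is the lowest concentration inhibiting 95% of growth. Triplicate, three biological replicates.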
# Candida albicans [4] = test: Antifungal activity against Candida albicans cgmcc 2.2086 in presence of FeCl3 by broth dilution method; format: functional
# Candida albicans [5] = test: Antifungal activity against Candida albicans cgmcc 2.2086 in presence of ZnCl2 by broth dilution method; format: functional
# Escherichia coli [6] = test: Bactericidal activity against Escherichia coli ATCC 25922; format: functional; conditions: read-out: MBC99.9
# In short: (§4)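 Wells from the 24 h, 37 °C MHB microdilution plates (bacteria at a final (0.5−1) × 10^5 CFU/mL; peptide diluted in 0.2% BSA) were plated on agar and incubated overnight. MBC is the lowest concentration killing >99.9% of cells. Each test was reproduced at least 3 times.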
# Candida albicans [7] = test: Antifungal activity against Candida albicans SP3931 after 48 hrs by broth microdilution method; format: functional; conditions: SP3931, 48 h; in short: as §3
# Escherichia coli [8] = test: Antibacterial activity against Escherichia coli ATCC 25922 after 18 hrs in presence of ZnCl2 by broth dilution method; format: functional; conditions: ATCC 25922, 18 h
# Candida albicans [9] = test: Antifungal activity against Candida albicans 58288 after 48 hrs by broth microdilution method; format: functional; conditions: Candida albicans, 58288, 48 h; in short: as §3
# Staphylococcus aureus [10] = test: Antibacterial activity against Staphylococcus aureus ATCC 25923 after 24 hrs; format: functional; conditions: ATCC 25923, 24 h
# In short: (§5)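 Modified NCCLS broth microdilution. Mid-log bacteria at (0.5−1) × 10^5 CFU/mL in MHB were mixed 1:1 with peptide serially diluted in 0.2% BSA and incubated 24 h at 37 °C. Absorbance was read at 492 nm; MIC is the lowest concentration inhibiting 95% of growth. At least 3 repeats.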
# Escherichia coli [11] = test: Antibacterial activity against Escherichia coli ATCC 25922 after 24 hrs; format: functional; conditions: ATCC 25922, 24 h
# In short: (§6)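 Broth microdilution. Mid-log bacteria in MHB at a final (0.5−1) × 10^5 CFU/mL were mixed with equal volumes of peptide serially diluted in 0.2% BSA. Plates were incubated 24 h at 37 °C and read at A492. MIC is the lowest concentration inhibiting 95% of growth. Each test was repeated at least 3 times.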
# Salmonella typhimurium [12] = test: Antibacterial activity against Salmonella typhimurium ATCC 14028 after 24 hrs; format: functional, Salmonella enterica subsp. enterica serovar Typhimurium; conditions: Salmonella enterica, ATCC 14028, 24 h; in short: as §6
# Candida tropicalis [13] = test: Fungicidal activity against Candida tropicalis cgmcc 2.1975 after 96 hrs; format: functional; conditions: cgmcc 2.1975, 96 h, read-out: MFC99.9
# In short: (§7)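 Wells from the 48 h, 28 °C RPMI 1640/MOPS microdilution plates were plated on YM agar and incubated a further 48 h at 28 °C. MFC is the lowest concentration killing at least 99.9% of cells. Run in triplicate with three biological replicates.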
# [14] = tested on: Staphylococcus epidermidis; test: Bactericidal activity against Staphylococcus epidermidis ATCC 12228; format: functional; conditions: read-out: MBC99.9; in short: as §4
# Salmonella typhimurium [15] = test: Bactericidal activity against Salmonella typhimurium ATCC 14028; format: functional, Salmonella enterica subsp. enterica serovar Typhimurium; conditions: Salmonella enterica, read-out: MBC99.9; in short: as §4
# Staphylococcus aureus [16] = test: Antibacterial activity against methicillin-resistant Staphylococcus aureus ATCC 4330 after 24 hrs; format: functional; conditions: ATCC 4330, 24 h; in short: as §5
# Candida parapsilosis [17] = test: Fungicidal activity against Candida parapsilosis cgmcc 2.3989 after 96 hrs; format: functional; conditions: Lodderomyces parapsilosis, cgmcc 2.3989, 96 h; read-out: MFC99.9; in short: as §7
# Candida albicans [18] = test: Fungicidal activity against Candida albicans SP3876 after 96 hrs; format: functional; conditions: SP3876, 96 h, read-out: MFC99.9; in short: as §1
# Escherichia coli [19] = test: Antibacterial activity against Escherichia coli ATCC 25922 after 18 hrs in presence of KCl by broth dilution method; format: functional; conditions: ATCC 25922, 18 h
# Candida albicans [20] = test: Fungicidal activity against fluconazole-resistant Candida albicans 56214 after 96 hrs; format: functional; conditions: Candida albicans, 56214, 96 h; read-out: MFC99.9; in short: as §1
# Escherichia coli [21] = test: Antibacterial activity against Escherichia coli ATCC 25922 after 18 hrs in presence of CaCl2 by broth dilution method; format: functional; conditions: ATCC 25922, 18 h
# Staphylococcus aureus [22] = test: Bactericidal activity against Staphylococcus aureus ATCC 29213; format: functional; conditions: read-out: MBC99.9; in short: as §4
# Candida albicans [23] = test: Fungicidal activity against fluconazole-resistant Candida albicans 17546 after 96 hrs; format: functional; conditions: Candida albicans, 17546, 96 h; read-out: MFC99.9; in short: as §1
# [24] = tested on: Staphylococcus epidermidis; test: Antibacterial activity against Staphylococcus epidermidis ATCC 12228 after 24 hrs; format: functional; conditions: ATCC 12228, 24 h; in short: as §6
# Candida albicans [25] = test: Antifungal activity against fluconazole-resistant Candida albicans 56452 after 48 hrs by broth microdilution method; format: functional; conditions: Candida albicans, 56452, 48 h; in short: as §3
# Candida albicans [26] = test: Fungicidal activity against Candida albicans SP3902 after 96 hrs; format: functional; conditions: SP3902, 96 h, read-out: MFC99.9; in short: as §1
# Candida albicans [27] = test: Antifungal activity against Candida albicans 14936 after 48 hrs by broth microdilution method; format: functional; conditions: Candida albicans, 14936, 48 h; in short: as §3
# Escherichia coli [28] = test: Bactericidal activity against Escherichia coli 1005; format: functional; conditions: read-out: MBC99.9; in short: as §4
# Pichia kudriavzevii = test: Fungicidal activity against Candida krusei cgmcc 2.1857 after 96 hrs; format: functional; conditions: cgmcc 2.1857, 96 h, read-out: MFC99.9; in short: as §7
# Candida albicans [29] = test: Antifungal activity against fluconazole-resistant Candida albicans 17546 after 48 hrs by broth microdilution method; format: functional; conditions: Candida albicans, 17546, 48 h; in short: as §3
# Staphylococcus aureus [30] = test: Bactericidal activity against methicillin-resistant Staphylococcus aureus ATCC 4330; format: functional; conditions: read-out: MBC99.9
# In short: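 Bacteria at (0.5−1) × 10^5 CFU/mL in MHB were exposed to serially diluted peptide (0.2% BSA) for 24 h at 37 °C, then 50 μL aliquots were plated on agar overnight. MBC is the lowest concentration killing >99.9% of cells. At least 3 repeats.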
# Candida parapsilosis [31] = test: Antifungal activity against Candida parapsilosis cgmcc 2.3989 after 48 hrs by broth microdilution method; format: functional; conditions: Lodderomyces parapsilosis, cgmcc 2.3989, 48 h; in short: as §2
# Candida albicans [32] = test: Fungicidal activity against Candida albicans 58288 after 96 hrs; format: functional; conditions: Candida albicans, 58288, 96 h; read-out: MFC99.9; in short: as §1
Substance,MFC (Candida albicans [1]),MIC95 (Candida tropicalis [2]),MIC95 (Candida albicans [3]),MIC (Candida albicans [4]),MIC (Candida albicans [5]),MBC (Escherichia coli [6]),MIC95 (Candida albicans [7]),MIC (Escherichia coli [8]),MIC95 (Candida albicans [9]),MIC95 (Staphylococcus aureus [10]),MIC95 (Escherichia coli [11]),MIC95 (Salmonella typhimurium [12]),MFC (Candida tropicalis [13]),MBC [14],MBC (Salmonella typhimurium [15]),MIC95 (Staphylococcus aureus [16]),MFC (Candida parapsilosis [17]),MFC (Candida albicans [18]),MIC (Escherichia coli [19]),MFC (Candida albicans [20]),also measured
H-RLRLLLRLR-NH2,4 µM,2 µM,4 µM,8 µM,8 µM,8 µM,8 µM,8 µM,8 µM,8 µM,4 µM,4 µM,4 µM,8 µM,8 µM,4 µM,> 64 µM,4 µM,4 µM,16 µM,MIC (Escherichia coli [21]): 8 µM; MBC (Staphylococcus aureus [22]): 8 µM; MFC (Candida albicans [23]): 16 µM; MIC95 [24]: 4 µM; MIC95 (Candida albicans [25]): 8 µM; MFC (Candida albicans [26]): 8 µM; MIC95 (Candida albicans [27]): 4 µM; MBC (Escherichia coli [28]): 8 µM; MFC (Pichia kudriavzevii): 8 µM; MIC95 (Candida albicans [29]): 16 µM; MBC (Staphylococcus aureus [30]): 4 µM; MIC95 (Candida parapsilosis [31]): > 64 µM; MFC (Candida albicans [32]): 16 µM
H-RRFRFFFRFRR-NH2,4 µM,1 µM,4 µM,4 µM,4 µM,4 µM,4 µM,2 µM,2 µM,8 µM,4 µM,4 µM,2 µM,4 µM,8 µM,4 µM,32 µM,4 µM,4 µM,8 µM,MIC (Escherichia coli [21]): 4 µM; MBC (Staphylococcus aureus [22]): 8 µM; MFC (Candida albicans [23]): 2 µM; MIC95 [24]: 4 µM; MIC95 (Candida albicans [25]): 4 µM; MFC (Candida albicans [26]): 4 µM; MIC95 (Candida albicans [27]): 4 µM; MBC (Escherichia coli [28]): 4 µM; MFC (Pichia kudriavzevii): 2 µM; MIC95 (Candida albicans [29]): 2 µM; MBC (Staphylococcus aureus [30]): 8 µM; MIC95 (Candida parapsilosis [31]): 16 µM; MFC (Candida albicans [32]): 8 µM
H-RRIRIIIRIRR-NH2,2 µM,1 µM,1 µM,2 µM,2 µM,4 µM,2 µM,4 µM,2 µM,4 µM,4 µM,4 µM,2 µM,4 µM,4 µM,4 µM,8 µM,1 µM,4 µM,2 µM,MIC (Escherichia coli [21]): 8 µM; MBC (Staphylococcus aureus [22]): 8 µM; MFC (Candida albicans [23]): 2 µM; MIC95 [24]: 4 µM; MIC95 (Candida albicans [25]): 1 µM; MFC (Candida albicans [26]): 2 µM; MIC95 (Candida albicans [27]): 2 µM; MBC (Escherichia coli [28]): 4 µM; MFC (Pichia kudriavzevii): 2 µM; MIC95 (Candida albicans [29]): 2 µM; MBC (Staphylococcus aureus [30]): 4 µM; MIC95 (Candida parapsilosis [31]): 4 µM; MFC (Candida albicans [32]): 2 µM
H-RRLRLLLRLRR-NH2,8 µM,2 µM,4 µM,8 µM,8 µM,4 µM,8 µM,4 µM,8 µM,4 µM,4 µM,4 µM,4 µM,4 µM,4 µM,8 µM,64 µM,4 µM,4 µM,8 µM,MIC (Escherichia coli [21]): 4 µM; MBC (Staphylococcus aureus [22]): 16 µM; MFC (Candida albicans [23]): 16 µM; MIC95 [24]: 4 µM; MIC95 (Candida albicans [25]): 4 µM; MFC (Candida albicans [26]): 4 µM; MIC95 (Candida albicans [27]): 8 µM; MBC (Escherichia coli [28]): 4 µM; MFC (Pichia kudriavzevii): 8 µM; MIC95 (Candida albicans [29]): 8 µM; MBC (Staphylococcus aureus [30]): 16 µM; MIC95 (Candida parapsilosis [31]): 64 µM; MFC (Candida albicans [32]): 8 µM
